The target in one assay is T1, 5'-nucleotidase (Rattus norvegicus, UniProt P21588).
T1 sequence (P21588 whole entry): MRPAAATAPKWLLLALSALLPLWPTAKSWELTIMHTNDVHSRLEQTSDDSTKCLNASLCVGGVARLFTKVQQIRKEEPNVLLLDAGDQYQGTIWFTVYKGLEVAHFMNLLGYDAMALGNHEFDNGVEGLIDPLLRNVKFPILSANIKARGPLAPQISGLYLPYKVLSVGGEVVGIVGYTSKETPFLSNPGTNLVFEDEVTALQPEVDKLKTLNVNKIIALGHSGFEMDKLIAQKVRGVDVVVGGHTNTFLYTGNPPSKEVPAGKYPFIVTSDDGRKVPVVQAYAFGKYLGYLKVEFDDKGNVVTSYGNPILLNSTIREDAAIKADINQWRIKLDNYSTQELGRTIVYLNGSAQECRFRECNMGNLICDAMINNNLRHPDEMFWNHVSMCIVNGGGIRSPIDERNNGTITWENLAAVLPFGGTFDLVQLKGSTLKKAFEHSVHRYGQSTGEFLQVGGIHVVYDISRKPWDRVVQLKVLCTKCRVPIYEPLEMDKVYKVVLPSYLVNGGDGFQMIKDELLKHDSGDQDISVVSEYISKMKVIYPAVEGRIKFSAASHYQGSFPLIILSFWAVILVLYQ
The assay can be described thus: Inhibition of recombinant rat C-terminal His-tagged soluble form of CD73 expressed in baculovirus infected Sf9 insect cells using [2,8-3H]AMP as substrate measured after 25 mins by scintillation counting method. The essentials:
(§1)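 Enzyme is soluble rat CD73 from Sf9 cells, 1.63 ng per vial, in 25 mM Tris, 140 mM NaCl, 25 mM NaH2PO4, pH 7.4. […] Stopped by LaCl3 precipitation and GF/B filtration, then counted. Each compound first screened at 1 µM.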

Assay [1] addresses T2, 5'-nucleotidase (Rattus norvegicus) (UniProt P21588).
T2 sequence (whole entry): T1 sequence (P21588 whole entry)
Kind of assay: Inhibition of recombinant rat C-terminal His-tagged soluble form of CD73 expressed in baculovirus infected Sf9 insect cells at 1 uM using [2,8-3H]AMP as substrate measured after 25 mins by scintillation counting method relative to control. The method in brief: as §1

Some results are limits rather than exact numbers.

For orientation: Ki means the dissociation constant of the complex between target and ligand, obtained from inhibition or displacement. Usually inhibition stands for the change of the read-out against control, counted positive when it falls.

Consider `Nc1nccc2c1ncn2[C@@H]1O[C@H](COP(=O)(O)CP(=O)(O)O)[C@@H](O)[C@H]1O`, for which the inhibition constant (Ki) on 5'-nucleotidase is greater than 1 µM. The inhibition in assay [1] turned out to be 36%.
On to `O=c1ccn([C@H]2C[C@H](O)[C@@H](CO[P@@](=O)(O)CP(=O)(O)O)O2)c(=O)[nH]1`, for which, on 5'-nucleotidase, the Ki is greater than 1 µM. For the same compound, the inhibition in assay [1] amounted to 37%.
With `Nc1nc(=O)n([C@@H]2O[C@H](COP(=O)(O)CP(=O)(O)O)[C@@H](O)[C@H]2O)cc1F`, on 5'-nucleotidase, the Ki was 0.349 µM. Moreover, in assay [1], the inhibition is greater than 50%.
`CCn1c(=O)ccn([C@@H]2O[C@H](COP(=O)(O)CP(=O)(O)O)[C@@H](O)[C@H]2O)c1=O`: the inhibition constant Ki at 5'-nucleotidase is greater than 1 µM. Also, the inhibition in assay [1] came out at 4%.
With `CCn1c(=O)n([C@@H]2O[C@H](COP(=O)(O)CP(=O)(O)O)[C@@H](O)[C@H]2O)cc/c1=N\OCc1ccccc1`, the Ki on 5'-nucleotidase amounted to 0.262 µM. Further, the inhibition in assay [1] is greater than 50%.
As for `Cc1cn([C@@H]2O[C@H](COP(=O)(O)CP(=O)(O)O)[C@@H](O)[C@H]2O)c(=O)nc1N`, the inhibition constant Ki at 5'-nucleotidase was 2.03 µM. Besides, in assay [1], the inhibition is greater than 50%.
For the compound `Nc1nc(=O)n([C@@H]2O[C@H](COP(=O)(O)CP(=O)(O)O)[C@@H](O)[C@H]2O)cc1I`, the Ki at 5'-nucleotidase was 0.502 µM. In addition, in assay [1], the inhibition is greater than 50%.
In the case of `Nc1ncnc2c1ncn2[C@@H]1O[C@H](COP(=O)(O)CP(=O)(O)O)[C@@H](O)[C@H]1N`, the Ki at 5'-nucleotidase was greater than 1 µM. Moreover, the inhibition in assay [1] stood at 2%.
On to `O=c1ccn([C@@]23C[C@H]2[C@H](COP(=O)(O)CP(=O)(O)O)[C@@H](O)[C@H]3O)c(=O)[nH]1`, for which the inhibitory constant (Ki) on 5'-nucleotidase is greater than 1 µM. For the same compound, the inhibition in assay [1] was found to be 12%.
Consider `C#Cc1cn([C@@H]2O[C@H](COP(=O)(O)CP(=O)(O)O)[C@@H](O)[C@H]2O)c(=O)[nH]c1=O`, for which the inhibition constant (Ki) at 5'-nucleotidase amounted to 0.276 µM. In addition, in assay [1], the inhibition was greater than 50%.
For the compound `O=c1[nH]c(=O)n([C@@H]2O[C@H](COP(=O)(O)CP(=O)(O)O)[C@@H](O)[C@H]2O)cc1I`, the Ki on 5'-nucleotidase was determined as 0.162 µM. In assay [1], the inhibition is greater than 50%.
In the case of `Cc1cn([C@@H]2O[C@H](COP(=O)(O)CP(=O)(O)O)[C@@H](O)[C@H]2O)c(=O)[nH]c1=O`, the inhibitory constant (Ki) on 5'-nucleotidase stood at 0.338 µM. For the same compound, the inhibition in assay [1] is greater than 50%.
In the case of `CCOP(=O)(O)OP(=O)(O)OC[C@H]1O[C@@H](n2ccc(=O)[nH]c2=S)[C@H](O)[C@@H]1O`, the inhibitory constant (Ki) at 5'-nucleotidase is greater than 1 µM. Also, the inhibition in assay [1] is 10%.
The corresponding values for `O=c1[nH]/c(=N\OCc2ccccc2)ccn1[C@@H]1O[C@H](COP(=O)(O)CP(=O)(O)O)[C@@H](O)[C@H]1O` are 0.112 µM and greater than 50%.
For the compound `Nc1ncnc2c1ncn2[C@@H]1O[C@H](COP(=O)(O)CP(=O)(O)O)C[C@H]1O`, at 5'-nucleotidase, the Ki is 1.97 µM. The inhibition in assay [1] is greater than 50%.
In the case of `N[C@@H]1[C@H](O)[C@@H](COP(=O)(O)CP(=O)(O)O)O[C@H]1n1ccc(=O)[nH]c1=O`, on 5'-nucleotidase, the Ki is greater than 1 µM. Moreover, the inhibition in assay [1] was 2%.
With `O=c1[nH]c(=O)n([C@@H]2O[C@H](COP(=O)(O)CP(=O)(O)O)[C@@H](O)[C@H]2O)cc1Br`, the inhibition constant (Ki) at 5'-nucleotidase was determined as 0.0887 µM. The inhibition in assay [1] was greater than 50%.
For the compound `Cc1cn([C@@H]2O[C@H](COP(=O)(O)CCP(=O)(O)O)[C@@H](O)[C@H]2O)c(=O)[nH]c1=O`, at 5'-nucleotidase, the Ki was greater than 1 µM. For the same compound, the inhibition in assay [1] is 9%.
In the case of `Nc1ncnc2c1ncn2[C@H]1C[C@H](O)[C@@H](COP(=O)(O)CP(=O)(O)O)O1`, on 5'-nucleotidase, the inhibition constant (Ki) is greater than 1 µM. The inhibition in assay [1] came out at 30%.
In the case of `Nc1ccn([C@@H]2O[C@H](COP(=O)(O)CP(=O)(O)O)[C@@H](O)[C@H]2O)c(=O)n1`, at 5'-nucleotidase, the Ki worked out at 0.898 µM. Besides, the inhibition in assay [1] is greater than 50%.
Taken in the same sequence, the figures for `Cc1cn([C@H]2C[C@H](O)[C@@H](COP(=O)(O)CP(=O)(O)O)O2)c(=O)[nH]c1=O` were 0.639 µM and greater than 50%.
With `O=c1ccn([C@@H]2O[C@H](COP(=O)(O)CP(=O)(O)O)[C@@H](O)[C@H]2O)c(=S)[nH]1`, the inhibition constant Ki on 5'-nucleotidase is greater than 1 µM. Also, in assay [1], the inhibition amounted to 7%.
For the compound `C=C(Cl)c1cn([C@@H]2O[C@H](COP(=O)(O)CP(=O)(O)O)[C@@H](O)[C@H]2O)c(=O)n(C)c1=O`, the inhibition constant (Ki) on 5'-nucleotidase is 1.05 µM. Besides, in assay [1], the inhibition is greater than 50%.
On to `[N-]=[N+]=N[C@@H]1[C@H](O)[C@@H](COP(=O)(O)CP(=O)(O)O)O[C@H]1n1ccc(=O)[nH]c1=O`, for which the Ki on 5'-nucleotidase is greater than 1 µM. In addition, in assay [1], the inhibition came to 9%.
With `CO[C@@H]1[C@H](O)[C@@H](COP(=O)(O)CP(=O)(O)O)O[C@H]1n1cc(C)c(=O)[nH]c1=O`, the Ki at 5'-nucleotidase is greater than 1 µM. The inhibition in assay [1] was 3%.
Regarding `Cc1cn([C@@H]2O[C@H](COP(=O)(O)CP(=O)(O)O)[C@@H](O)[C@H]2O)c(=O)[nH]/c1=N/OCc1ccccc1`, the inhibition constant (Ki) at 5'-nucleotidase stood at 0.321 µM. In addition, in assay [1], the inhibition is greater than 50%.
In the case of `O=c1ccn([C@@H]2O[C@H](COP(=O)(O)CP(=O)(O)O)[C@@H](O)[C@H]2O)c(=O)[nH]1`, the inhibition constant Ki on 5'-nucleotidase is 1.83 µM. Further, the inhibition in assay [1] is greater than 50%.
With `O=c1cnn([C@@H]2O[C@H](COP(=O)(O)CP(=O)(O)O)[C@@H](O)[C@H]2O)c(=O)[nH]1`, the Ki at 5'-nucleotidase is greater than 1 µM. Moreover, the inhibition in assay [1] turned out to be 21%.
`CO/N=c1/ccn([C@@H]2O[C@H](COP(=O)(O)CP(=O)(O)O)[C@@H](O)[C@H]2O)c(=O)[nH]1`: the inhibition constant (Ki) at 5'-nucleotidase was found to be 0.257 µM. Moreover, in assay [1], the inhibition was greater than 50%.
`O=c1ccn([C@@H]2O[C@H](COP(=O)(O)CP(=O)(O)O)[C@@H](O)[C@@H]2F)c(=O)[nH]1`: the Ki on 5'-nucleotidase turned out to be 1.75 µM. Moreover, the inhibition in assay [1] was greater than 50%.
The corresponding values for `O=c1cc(O)ccn1[C@@H]1O[C@H](COP(=O)(O)CP(=O)(O)O)[C@@H](O)[C@H]1O` are greater than 1 µM and 19%.
On to `Nc1ccn([C@H]2C[C@H](O)[C@@H](COP(=O)(O)CP(=O)(O)O)O2)c(=O)n1`, for which the inhibition constant (Ki) at 5'-nucleotidase was greater than 1 µM. Further, in assay [1], the inhibition was determined as 18%.
Consider `Nc1ncnc2c1ccn2[C@@H]1O[C@H](COP(=O)(O)CP(=O)(O)O)[C@@H](O)[C@H]1O`, for which the Ki on 5'-nucleotidase came to 0.0886 µM. In assay [1], the inhibition is greater than 50%.
Taken in the same sequence, the figures for `Cn1c(=O)ccn([C@@H]2O[C@H](COP(=O)(O)CP(=O)(O)O)[C@@H](O)[C@H]2O)c1=O` were 1.86 µM and greater than 50%.
The corresponding values for `C=C(Cl)c1cn([C@@H]2O[C@H](COP(=O)(O)CP(=O)(O)O)[C@@H](O)[C@H]2O)c(=O)[nH]c1=O` are 0.424 µM and greater than 50%.
Regarding `CCCn1c(=O)ccn([C@@H]2O[C@H](COP(=O)(O)CP(=O)(O)O)[C@@H](O)[C@H]2O)c1=O`, on 5'-nucleotidase, the Ki was greater than 1 µM. Besides, the inhibition in assay [1] worked out at 7%.
With `O=c1ccn([C@@H]2O[C@H](COP(=O)(O)CCP(=O)(O)O)[C@@H](O)[C@H]2O)c(=O)[nH]1`, the inhibitory constant (Ki) on 5'-nucleotidase is greater than 1 µM. Also, the inhibition in assay [1] came out at 4%.
In the case of `O=c1ccn([C@@H]2O[C@H](COP(=O)(O)CP(=O)(O)O)[C@@H](O)[C@H]2O)c(=O)n1Cc1ccccc1`, on 5'-nucleotidase, the inhibition constant (Ki) was greater than 1 µM. Also, the inhibition in assay [1] turned out to be 3%.
In the case of `O=c1[nH]/c(=N/OCc2ccccc2)ccn1[C@H]1C[C@H](O)[C@@H](COP(=O)(O)CP(=O)(O)O)O1`, the inhibitory constant (Ki) at 5'-nucleotidase worked out at 0.78 µM. In addition, the inhibition in assay [1] was greater than 50%.
Consider `O=c1ccn([C@@H]2O[C@H](COP(=O)(O)CP(=O)(O)O)[C@@H](O)[C@@H]2O)c(=O)[nH]1`, for which, on 5'-nucleotidase, the Ki was greater than 1 µM. Besides, the inhibition in assay [1] is 8%.
